Shown are actives, neighbours in structure and some others; about 1.8% of the full set was active somewhere.
MLLE-PAM2 inh: inhibitors of PABP1 MLLE–PAM2 peptide binding, primary screen, biochemical, fluorescence polarization, FITC-PAM2, GST-MLLE; Polyadenylate-binding protein 1 (Homo sapiens), P11940; inhibition, % at 20 µM; hit rate 0.36% among 360,000; in the data active means inhibition above about 35%, passing the limit was not always enough;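 further: plate controls were DMSO wells with GST-MLLE for no effect and wells lacking GST-MLLE protein for full effect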
eIF4E 4G PPI: eIF4E–eIF4G protein interaction inhibitors, primary screen, biochemical, uHTS, TR-FRET, eIF4GI fragment. Eukaryotic translation initiation factor 4E (Mus musculus) + Eukaryotic translation …. inhibition, % at 21.7 µM. hit rate 0.37% among 220,000. TR-FRET eIF4E-eIF4GI(517-606) binding, 2 h;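 active means inhibition above about 30%, limit read from the data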;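 further: 0% = full FRET control wells and 100% = background wells lacking eIF4GI fragment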
Target sequence (P63073 whole entry, looked up, the tested form may be a part): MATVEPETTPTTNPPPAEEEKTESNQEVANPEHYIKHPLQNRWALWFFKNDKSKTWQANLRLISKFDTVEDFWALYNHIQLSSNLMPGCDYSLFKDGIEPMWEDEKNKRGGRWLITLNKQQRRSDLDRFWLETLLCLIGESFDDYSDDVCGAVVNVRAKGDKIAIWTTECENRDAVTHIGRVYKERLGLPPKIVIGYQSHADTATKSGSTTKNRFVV
Target sequence (Q04637 whole entry, looked up, the tested form may be a part): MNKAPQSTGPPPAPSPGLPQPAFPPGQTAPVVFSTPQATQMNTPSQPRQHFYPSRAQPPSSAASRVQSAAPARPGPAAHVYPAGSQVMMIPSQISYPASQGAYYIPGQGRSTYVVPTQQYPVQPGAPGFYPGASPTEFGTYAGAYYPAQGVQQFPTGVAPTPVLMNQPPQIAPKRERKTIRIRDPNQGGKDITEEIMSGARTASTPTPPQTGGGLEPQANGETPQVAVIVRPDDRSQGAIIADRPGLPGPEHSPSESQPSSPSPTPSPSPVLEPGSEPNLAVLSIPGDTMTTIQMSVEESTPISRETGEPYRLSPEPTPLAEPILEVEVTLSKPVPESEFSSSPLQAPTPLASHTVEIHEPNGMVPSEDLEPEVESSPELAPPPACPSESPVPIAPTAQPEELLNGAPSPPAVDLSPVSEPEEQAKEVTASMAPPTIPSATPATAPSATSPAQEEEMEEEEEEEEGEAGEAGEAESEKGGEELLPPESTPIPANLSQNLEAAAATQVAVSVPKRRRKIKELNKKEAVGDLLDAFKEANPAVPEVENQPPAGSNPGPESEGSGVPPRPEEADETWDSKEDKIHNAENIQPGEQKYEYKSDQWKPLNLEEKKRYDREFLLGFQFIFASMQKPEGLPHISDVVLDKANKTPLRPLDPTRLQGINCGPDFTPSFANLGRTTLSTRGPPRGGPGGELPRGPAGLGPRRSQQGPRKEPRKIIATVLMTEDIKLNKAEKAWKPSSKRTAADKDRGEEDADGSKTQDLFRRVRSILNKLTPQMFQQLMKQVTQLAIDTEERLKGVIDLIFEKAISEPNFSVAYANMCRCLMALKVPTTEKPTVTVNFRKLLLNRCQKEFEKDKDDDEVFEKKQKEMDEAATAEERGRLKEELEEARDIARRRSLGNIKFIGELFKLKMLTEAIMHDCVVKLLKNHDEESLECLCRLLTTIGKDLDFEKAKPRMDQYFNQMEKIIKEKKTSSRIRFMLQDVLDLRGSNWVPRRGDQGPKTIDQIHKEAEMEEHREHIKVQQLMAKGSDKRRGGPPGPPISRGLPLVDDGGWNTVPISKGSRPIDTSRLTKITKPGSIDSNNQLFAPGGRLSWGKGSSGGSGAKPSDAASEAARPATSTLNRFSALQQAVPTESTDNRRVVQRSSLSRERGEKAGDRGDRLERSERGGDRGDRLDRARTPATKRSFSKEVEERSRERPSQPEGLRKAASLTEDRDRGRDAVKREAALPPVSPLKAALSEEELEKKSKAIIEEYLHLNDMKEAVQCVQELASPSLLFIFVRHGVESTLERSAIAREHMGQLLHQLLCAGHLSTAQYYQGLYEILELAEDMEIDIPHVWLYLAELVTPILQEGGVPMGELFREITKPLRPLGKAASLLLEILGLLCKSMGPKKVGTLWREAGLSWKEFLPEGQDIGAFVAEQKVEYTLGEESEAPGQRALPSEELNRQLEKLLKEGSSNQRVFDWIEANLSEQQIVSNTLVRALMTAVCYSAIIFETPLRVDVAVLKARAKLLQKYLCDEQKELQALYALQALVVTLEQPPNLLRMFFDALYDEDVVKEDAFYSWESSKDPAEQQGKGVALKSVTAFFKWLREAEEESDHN
HCV core dimer: inhibitors of HCV core protein dimerization, primary screen, biochemical, TR-FRET, high-throughput | inhibition, % at 5 µM | AID 1899, 2009 | hit rate 0.33% among 300,000 | TR-FRET GST/Flag-core106 dimerization, 1536-well;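 active means inhibition above the mean of all tested compounds plus 3 SD, set per screening campaign, cut at about 45% in these data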
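assay system = GST-tagged and Flag-tagged HCV core protein residues 1-106 | controls = unlabelled core106 and no-GST-core106 wells | incubation = compound-protein-antibody incubation 4 h at 22.5 °C | probe or stimulus = Eu donor and XL665 acceptor anti-tag antibodies | read-out = % inhibition based on acceptor/donor emission ratio | signal = TR-FRET 671 and 617 nm emission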
eIF4H inh: human eIF4H binding inhibitors, primary screen, translation initiation inhibitor project, biochemical, uHTS, fluorescence polarization | inhibition, % at 35 µM | hit rate 0.94% among 290,000 | AID 2012, 2009 | Eukaryotic translation initiation factor 4H (Homo sapiens), Q15056 | eIF4H fluorescence polarization binding assay;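 further: calls also rest on retests at 20 µM and on dose response follow-up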
PABP polyA inh: PABP poly(A) RNA binding inhibitors, primary screen, biochemical, fluorescence polarization, uHTS; hit rate 1% among 290,000; Polyadenylate-binding protein 1 (Homo sapiens), P11940; calls only at 35 µM;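 further: calls also rest on retests at 20 µM and on dose response follow-up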
UBC9 SUMO inh: inhibitors of in vitro SUMOylation cascade, primary screen, biochemical, HTRF, uHTS | HTRF SUMOylation assay, SAE1/SAE2 + UBC9 | SUMO-conjugating enzyme UBC9 (Homo sapiens), P63279 | AID 2006, 2009 | inhibition, % at 35 µM | hit rate 0.36% among 290,000; in the data active means inhibition above about 50%, passing the limit was not always enough; inconclusive means no clear call, values can overlap the other calls
Numbers without * were called inactive; i = inactive; ? = inconclusive; · = no result given; + = active, no number; [ ] = another dose, or the depositor's remark. Unless noted, how the calls were made is not given here.

SMILES	MLLE-PAM2 inh	eIF4E 4G PPI	HCV core dimer	eIF4H inh	PABP polyA inh	UBC9 SUMO inh
CC12CN3CC(C)(CN(C1)C3c1ccc3c(c1)OCO3)C2O (stereo not drawn)	4.7	2.1	2.6	-2.8	i	-1.2
O=C(O)c1ccc(N2N=C(c3ccccc3)CC2c2ccccc2)cc1 (stereo not drawn)	-3.1	·	12.7	-2.5	i	61.5*
N#Cc1c2n(c(=S)n(-c3ccccc3[N+](=O)[O-])c1=O)CCCCC2	50.7*	-0.5	-1.6	5.7	i	-4.2
CN(c1ccccc1)S(=O)(=O)c1cccc(C(=O)OCC(=O)Nc2ccc3[nH]c(=O)[nH]c3c2)c1	-7.3	·	-3.7	·	·	·
Cn1ncc2nc[nH]c(=O)c21	0.2	-9.6	-6.5	?	+	-7.1
COc1ccc(NC(=O)COC(=O)c2c(NC(C)=O)sc(C)c2C)cc1	-6.5	·	·	·	·	·
Cc1ccccc1CNC(=O)C(=O)NCC1CCCN1S(=O)(=O)c1cccs1 (stereo not drawn)	-6.0	·	·	·	·	·
Cc1ccc(CN2CCN(Cc3cc(=O)c4ccccc4[nH]3)CC2CCO)o1 (stereo not drawn)	11.2	5.0	-2.4	57.5*	i	18.0
Cc1[nH]nc2c(=S)[nH]c(=O)[nH]c12	40.1*	·	·	·	·	·
C/C(=N\NC(=O)c1cc2ccccc2cc1O)c1cc2ccccc2o1	-23.7	1.4	10.2	46.9	i	55.7*
N=C(N)SCP(=O)(c1ccccc1)c1ccccc1	37.9*	-12.7	10.8	5.8	i	13.1
O=C(CCS(=O)(=O)c1ccc(Br)cc1)NC1CCCCCC1	-6.9	·	-54.5	63.5*	i	8.3
CCNC(=S)N/N=C/c1cn(Cc2ccccc2F)c2ccccc12	11.9	1.6	10.3	4.8	i	-16.7
CC(Sc1ccccc1)C(=O)N1CCN(S(=O)(=O)c2ccccc2F)CC1 (stereo not drawn)	14.9	·	5.9	-4.4	i	0.2
Cc1ccc2[nH]c(=O)c(CN(CCc3ccccc3)Cc3nnnn3CC3CCCO3)cc2c1 (stereo not drawn)	14.1	3.6	3.9	0.9	i	18.3
O=S(=O)(c1cccc2cccnc12)N1CCCCC1	9.1	·	-7.4	-3.4	i	4.9
O=c1c2ccccc2nc2n1C(CBr)CS2 (stereo not drawn)	24.1	3.7	-6.1	-6.9	i	13.3
Cc1cc(NC(=O)Cc2cc(F)cc(F)c2)no1	4.3	·	-7.4	5.6	i	7.5
COCc1cc(Sc2ccc(OC)cc2)nc(-c2ccccc2)n1	-2.2	-4.0	5.3	+	i	2.5
C[C@@H]1[C@@H](Sc2ccccc2)CC(=O)O[C@@H]1c1ccc(-c2ccccc2)cc1	44.1*	·	0.7	·	·	·
O=C(CN1CCN(Cc2ccccc2)CC1)N/N=C\C=C/c1ccco1	-8.8	-0.8	-5.2	?	+	12.0
Nc1ccc2nc(-c3ccc(-c4nc5ccc(N)cc5[nH]4)cc3)[nH]c2c1	·	·	-27.1	12.9	i	61.8*
CN(c1ccccc1)S(=O)(=O)c1cccc(C(=O)OCC(=O)NCCCN2CCCC2=O)c1	11.8	0.2	1.4	9.9	+	4.2
COc1ccc(/C(C)=N\NC(=O)CSc2nnc(C)s2)cc1	48.2*	-2.0	-6.9	-7.8	i	0.2
CC(C)c1onc(C(=O)NC2CCCC2)c1[N+](=O)[O-]	15.7	0.8	-2.7	8.3*	+	4.3
SMILES	MLLE-PAM2 inh	eIF4E 4G PPI	HCV core dimer	eIF4H inh	PABP polyA inh	UBC9 SUMO inh
CCOc1cc2c(C#N)c(N3CCCCC3)nc(N)c2c(N)n1	-36.9	1.1	9.8	127.2	i	95.7
CC(C)Oc1ccc(C2C(C#N)=C(N)Oc3c2oc(CO)cc3=O)cc1 (stereo not drawn)	3.3	0.6	6.4	43.1	i	16.8
COC(=O)CC1=C(C(=O)OC)C(c2ccncc2)C(C#N)=C(N)O1 (stereo not drawn)	3.4	-15.9	1.1	108.6	+	5.7
CC[n+]1c(C)sc2c3ccsc3ccc21	-69.3	-0.3	-9.5	-7.7	i	-5.2
CCCc1cc(=O)[nH]c(SCC(=O)NC(=O)OCC)n1	19.1	1.1	0.2	-7.9	i	-8.2
c1ccc(COc2ncnc3c2ncn3CCCN2CCN(c3ncccn3)CC2)cc1	-17.7	·	·	·	·	·
COc1ccccc1C(=O)Nc1sc2c(c1C(=O)NCc1ccco1)CCCC2	-6.4	·	53.1*	1.0	i	60.9*
Cc1ccccc1-n1ncc2c1CC(C)(C)CC2NC(=O)CCN1CCCCC1=O (stereo not drawn)	-5.1	·	-2.6	-17.8	i	-5.7
COc1ccc(-c2cc(=O)c3cc(O)ccc3o2)cc1	1.4	3.2	-11.3	4.8	i	0.8
CC(C)CC(=O)Nc1cccc(C(C)O)c1 (stereo not drawn)	·	-0.1	-0.3	+	+	18.6
O=C1N=C(N2CCN(c3cccc4ccccc34)CC2)S/C1=C/c1cccs1	4.5	-29.6	67.2*	-3.1	i	6.5
COc1ccc(CCN2C(=O)/C(=C\c3ccco3)SC2=S)cc1OC	1.2	5.1	·	63.3*	+	32.3
Cn1c(C(=O)Nc2ccc3c(c2)OCCO3)cc2sccc21	-7.9	-0.7	1.0	-0.7	i	16.1
CC(=O)c1cccc(N(CC(=O)Nc2ccccc2C(=O)N2CCCC2)S(C)(=O)=O)c1	5.7	·	5.4	-2.8	i	-5.2
O=C(c1ccc2c(c1)C(=O)N(CCCO)C2=O)c1ccc2c(c1)C(=O)N(CCCO)C2=O	-13.4	0.6	-6.0	-18.2	i	8.6
O=P(OCC1CC1)(c1ccccc1)c1ccccc1	2.5	15.8	0.2	-2.1	+	-7.1
COc1cc(CN(C(=O)c2ccco2)c2ccc(C)cc2)ccc1O	2.9	36.9*[fluorescence artefact?]	-0.5	17.7	i	18.4
O=C1C=C(O)CC(c2ccco2)C1 (stereo not drawn)	-1.0	7.0	-4.6	104.2*	+	51.0
CN(CCc1ccccc1)C(C(=O)Nc1ccc2c(c1)OCCO2)c1ccnc2ccccc12 (stereo not drawn)	7.1	·	·	·	·	·
O=c1c2ccccc2nc2n1CCCCC2	-6.2	1.8	-8.5	5.7	i	8.7
COc1ccc(NC(=O)c2cc(=O)[nH]c(=O)[nH]2)cc1S(=O)(=O)Nc1ccccc1Cl	-5.6	0.1	-7.8	-6.2	i	13.3
O=C(O)c1ccc(N=Nc2c(O)ccc3ncccc23)cc1	-2.6	·	-30.9	90.0*	+	18.8
Cc1nonc1C(=O)N/N=C/c1ccc([N+](=O)[O-])o1	-0.4	-0.1	-5.7	89.1*	+	33.2
COc1ccc(NC(=O)CSc2nnc(-c3ccccc3C)n2N)cc1OC	-3.8	2.1	2.0	1.6	i	9.1
